Laboratory results reported in paper PMC7453566 (ACS Central Science, 2020).
pKd: −log10 of the molar value. Counter-ions that a name gives are not always drawn.

What was measured:
[1] = system: citrate concentration in HeLa cells; test: Imaging of glucose- or drug-induced citrate concentration changes in HeLa cells; type: cell-based
[2] = system: citrate concentration in INS-1 cells; details: stimulatory glucose; cited from earlier work
[3] = system: citrate concentration in INS-1 cells; test: Citrate quantification with Citron1 in INS-1 cells treated with glucose or BTC; type: cell-based, rat
Procedure, shortened: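 INS-1 cells express the direct-response citrate biosensor in the cytosol or in mitochondria and are imaged in Krebs-Ringer buffer, with 20 mM glucose then 2 mM test compound, or test compound without glucose. Concentrations are read from in situ titration curves in digitonin-permeabilized cells (cytosol n = 62, mitochondria n = 34 cells). Each value is the average of triplicates; s.e.m. is given.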

CF98 = type: binding; details: read-out: Kd (CF98)
Citron1 = type: cell-based, HeLa; details: read-out: in situ Kd (Citron1); n = 128
Procedure, shortened: (§1)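 HeLa cells (ATCC CCL-2) express the biosensor from a CMV promoter, untargeted (cytoplasmic/nuclear). Cells are imaged, permeabilized with digitonin, then titrated stepwise with citrate (0.1 to ∼20 mM) in the imaging buffer, allowing at least 250 s per step. The mean response versus citrate gives the in situ calibration curve, from 128 cells or 26 cells; s.e.m. is given.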

Citroff1 = type: cell-based, HeLa; details: read-out: in situ Kd (Citroff1); n = 26
Procedure, shortened: as §1

For `OC[C@H]1OC(O)[C@H](O)[C@@H](O)[C@@H]1O` (stereo partly drawn) [glucose], the “cytosolic citrate concentration change upon glucose addition” value ([1]; HeLa cells starved 0.5–1 h, 20 mM glucose) is given as “substantially increased”, the “mitochondrial citrate change upon glucose addition” value ([1]; HeLa cells starved 0.5–1 h, mitochondria-localized Citron1) is given as “initial transient decrease followed by a slower increase” and the “fold increase in the concentration of citrate” value [2] is given as ~8 fold. For the same compound, the “cytosolic and mitochondrial citrate concentration after treatment” value ([3]; 20 mM glucose, Krebs-Ringer buffer) was ~25 mM.
With `O=C(O)CC(O)(CC(=O)O)C(=O)O` [citrate, citrate (2-hydroxypropane-1,2,3-tricarboxylate)] the pKd (CF98) was ~2.05, the pKd (Citron1) was 2.24 and the pKd (Citroff1) was 3.89.
With `N#C/C(=C\c1cn(-c2ccccc2)c2ccccc12)C(=O)O` [UK-5099, reference compound] the “subsequent change of Citron1 fluorescence” value ([1]; HeLa mitochondria, 25 μM) was “sustained decrease” and the “transient increase of Citron1 fluorescence” value ([1]; HeLa mitochondria, 25 μM, likely DMSO artifact per authors) was 20%.
For `O=C(O)c1cccc(C(=O)O)c1C(=O)O` [BTC, 1,2,3-benzenetricarboxylate], the “citrate concentration, following increase” value ([3]; 2 mM BTC after glucose addition) was ~18 mM, the “citrate concentration, pronounced decrease after treatment” value ([3]; 2 mM BTC after glucose addition, from ∼25 mM) was ~10 mM and the “citrate concentration after treatment” value ([3]; 2 mM BTC in the absence of glucose, from ∼3 mM) was “less than 2 mM”.
